# Screens: PubChem, several laboratories
# Compounds with a hit are over-represented: about 2.8% of the library has one in this group of screens.
# PGE2 EP2 inh = human EP2 receptor antagonists, primary screen, TR-FRET cAMP, C6 glioma cells | C6 glioma cells expressing human EP2; cells stimulated with saturating PGE2 | Prostaglandin E2 receptor EP2 subtype (Homo sapiens), P43116 | actives 0.52% (n = 260,000) | inhibition, % at 25 µM;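 active means percent inhibition above 40 after rounding to a whole number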;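 further: rat C6 glioma host cells with rolipram phosphodiesterase inhibitor present; the protocol text gives 20 µM as final concentration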
# EP2 modulator = EP2 receptor modulators, cAMP readout, primary screen, cell-based, HTRF cAMP, PGE2 stimulation. Prostaglandin E2 receptor EP2 subtype (Homo sapiens), P43116. EP2-expressing cells, cAMP HTRF FRET, PGE2 co-stimulation. induction, % at 25 µM. actives 0.83% (n = 260,000). AID 940, 2007;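 active means compounds whose cAMP rise, as percent of the full-agonist control response, exceeds 60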;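 further: rat C6 glioma line stably carrying human EP2 under a CMV promoter; the protocol text gives 20 µM as final concentration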
# NPY Y1 blocker = NPY-Y1 receptor antagonists, primary screen, cell-based. Neuropeptide Y receptor type 1 (Homo sapiens), P25929. inhibition, % at 3.6 µM. actives 1% (n = 200,000). HEK293-CNG Y1 cells, membrane potential fluorescence; NPY at EC95, then isoproterenol;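 active means inhibition above the campaign mean inhibition of all tested compounds plus 3 SD, cut at about 20% in these data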
#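 material = HEK293 cells with Y1 receptor plus CNG channel | also added = NPY 25 nM then isoproterenol 1 µM plus Ro 20-1724 25 µM | schedule = dye 3 h, compound 60 min room temperature, stimulation 45 min | measured by = membrane potential fluorescence | benchmarks = high control isoproterenol alone, low control NPY with isoproterenol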
# NPY-Y2 antag = NPY-Y2 receptor antagonists, primary screen, cell-based; Neuropeptide Y receptor type 2 (Homo sapiens), P49146; NPY-Y2 expressing cells, antagonist mode; inhibition, % at 2.7 µM; actives 0.99% (n = 140,000); in the data active means inhibition above about 17%
# Target sequence (P49146 whole entry, looked up): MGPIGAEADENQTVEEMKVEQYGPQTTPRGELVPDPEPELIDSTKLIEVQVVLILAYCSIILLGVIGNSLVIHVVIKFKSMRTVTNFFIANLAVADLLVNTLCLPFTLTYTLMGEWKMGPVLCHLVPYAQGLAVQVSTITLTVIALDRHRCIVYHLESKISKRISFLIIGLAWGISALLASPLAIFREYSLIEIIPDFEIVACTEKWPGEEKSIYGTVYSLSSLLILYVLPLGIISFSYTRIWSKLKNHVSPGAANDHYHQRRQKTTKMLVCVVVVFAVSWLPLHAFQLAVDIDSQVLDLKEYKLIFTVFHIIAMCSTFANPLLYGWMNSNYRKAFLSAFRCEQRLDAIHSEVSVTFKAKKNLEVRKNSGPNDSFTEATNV
# NPY1 pot ag = NPY-Y1 receptor potentiators or agonists, primary screen, cell-based. NPY-Y1 expressing cells, potentiator/agonist activation. activation, % at 3.6 µM. AID 1304, 2008. actives 0.37% (n = 220,000); in the data active means activation above about 33%, passing the limit was not always enough;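 further: cells stimulated with NPY at EC10 then isoproterenol at EC100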
# NPY2 pot ag = NPY-Y2 potentiators or agonists, primary screen, cell-based | cells expressing NPY-Y2, potentiator/agonist read-out | activation, % at 3.6 µM | actives 0.45% (n = 220,000); in the data active means activation above about 27%;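 further: cells stimulated with NPY near EC25 plus isoproterenol at EC100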
# Numbers stand for hits; i = inactive; nt = not tested or not shown; ! = a repeat was not active.
SMILES,PGE2 EP2 inh,EP2 modulator,NPY Y1 blocker,NPY-Y2 antag,NPY1 pot ag,NPY2 pot ag
COc1ccc(C(=O)N2CCN(Cc3ccccc3Cl)CC2)cc1OC,i,i,nt,nt,nt,nt
COc1cc(-c2cn(S(=O)(=O)c3cccc4nsnc34)nc2N)cc(OC)c1OC,i,i,23,18,i,i
CNC(=S)N1CCN(c2ncnc3c(-c4ccc(F)cc4)nsc23)CC1,i,i,nt,nt,nt,nt
C=CC(=O)N=c1sc2ccccc2n1-c1ccccc1,i,i,i,nt,i,i
Cc1ccc(OCCCN2C(=O)C(=O)c3cccc(C)c32)cc1,i,63.5,i,i,i,i
CCNS(=O)(=O)c1ccc(NC(=O)Cc2ccc(F)cc2)cc1,i,i,i,i,i,i
COc1cc(C)cc2c(-c3c(O)cc(O)c4c3C[C@H](C)N[C@@H]4C)cc(-c3cc(-c4c(O)cc(O)c5c4C[C@H](C)N[C@@H]5C)c4cc(C)cc(OC)c4c3O)c(O)c12,41,i,nt,nt,nt,nt
N=c1sc2ccccc2n1-c1ccccc1,i,61,i,i,i,i
CCC(C)(C)n1nnnc1C(c1cc2cc(C)ccc2[nH]c1=O)N1CCN(C2CCCCC2)CC1 (centres undefined),i,i,nt,nt,nt,nt
Cc1ccc2c(c1)N(CC(=O)OC(CC(C)C)C(=O)NC1CCCC1)C(=O)CO2 (centres undefined),i,i,33,21,i,i
O=C(NC1CCCCC1)C(c1ccc2ncccc2c1)N(Cc1ccc2c(c1)OCO2)C(=O)c1ccc2c(c1)OCCO2 (centres undefined),i,i,i,i,i,i
O=C1c2ccccc2N[C@H](c2cc(Cl)cc(Cl)c2O)N1CCc1ccccn1,55.0,i,nt,nt,nt,nt
Cc1ccc2cc(CN(Cc3ccc4c(c3)OCO4)Cc3nnnn3CC3CCCO3)c(=O)[nH]c2c1 (centres undefined),i,i,nt,nt,nt,nt
C/C(NC(=O)c1cccs1)=C1\C(=O)C[C@@H]2[C@H]1C2(C)C,i,i,21.6,i,i,i
CC1(C)CC(=O)C2=C(C1)OC(N)=C(C#N)C2c1ccc(-c2cccc(Cl)c2Cl)o1 (centres undefined),i,i,nt,nt,nt,nt
Cc1cc(C)c(OCC(O)CNC(C)(C)C)c(C)c1 (centres undefined),i,i,i,nt,84,87
O=c1[nH]c(SCc2cccc(F)c2)nc2c1CCCC2,i,i,i,i,i,i
Cc1ccccc1NC(=S)N1CCN(Cc2ccc3c(c2)OCO3)CC1,i,i,i,i,i,i
Oc1ccc([C@H]2Oc3cc(O)cc(O)c3C[C@H]2O)cc1,i,i,nt,nt,nt,nt
Cc1noc(C)c1C(=O)OCC(=O)Nc1cc(Cl)ccc1Oc1ccccc1,i,i,23,22,i,i
CCOc1ccc2[nH]c(=O)c(CN(Cc3nnnn3C3CCCCC3)CC3CCCO3)cc2c1 (centres undefined),i,i,nt,nt,nt,nt
CN(C)Cc1nc2ccccc2c(=O)n1Cc1nc(-c2cccc([N+](=O)[O-])c2)cs1,i,i,i,nt,i,i
CCN(CC)C(=S)SSC(=S)N(CC)CC,60!,i,i,i,i,i
O=C(CSc1nnc2c3c4c(sc3nc(C3CC3)n12)CCCC4)N1CCCC1,i,i,nt,nt,nt,nt
c1csc(-c2csc3nc(CN4CCOCC4)nc(NCc4ccc5c(c4)OCO5)c23)c1,i,i,44,36,i,i
SMILES,PGE2 EP2 inh,EP2 modulator,NPY Y1 blocker,NPY-Y2 antag,NPY1 pot ag,NPY2 pot ag
CCC(C)(C)n1nnnc1C(c1cc(OC)ccc1OC)N1CCN(Cc2ccccc2)CC1 (centres undefined),i,i,20,nt,i,i
S=c1nc[nH]c2c1cnn2-c1ccccc1,i,71,nt,nt,i,i
O=C(O)/C(=C\c1ccccc1)c1ccccc1,i,i,nt,nt,i,i
N#Cc1ccccc1NC(=O)CSc1ncn(N)n1,i,i,nt,nt,nt,nt
COc1cccc(-c2nnn(CC(=O)O)n2)c1,i,i,26,i,i,i
CC[n+]1c(/C=C2/Sc3ccc(OC)cc3N2C)ccc2cc(OC)ccc21,123.2,i,nt,nt,nt,nt
Cc1ccccc1-c1nc(P(=O)(c2ccccc2)c2ccccc2)c(N2CCOCC2)o1,i,67,nt,nt,i,i
COc1cc2c3cc1Oc1c(OC)c(OC)cc4c1[C@@H](Cc1ccc(O)c(c1)Oc1ccc(cc1)C[C@@H]3N(C)CC2)CN(C)C4,48,i,nt,nt,nt,nt
CCc1ccc2[nH]c(=O)c(C(c3nnnn3C3CCCC3)N3CCC(O)CC3)cc2c1 (centres undefined),i,i,nt,nt,nt,nt
O=C(O)CCN1CCOCC1,i,i,i,i,i,i
Cn1c(=O)c2c(nc(N3CCCCC3)n2CCSc2nc3ccccc3s2)n(C)c1=O,i,i,i,i,i,i
Cc1ccccc1NC1C=CS(=O)(=O)C1 (centres undefined),i,i,i,i,i,107
CCc1cccc(C)c1NC(=O)CN(C)Cc1ccc(Br)cc1,i,i,i,nt,i,i
O=C(CN(c1cccc(C(F)(F)F)c1)S(=O)(=O)c1ccc(Cl)c([N+](=O)[O-])c1)NCc1ccccc1,i,i,i,i,81,61
CCCSC1=C(C#N)C2(CCCCC2)C(C#N)=C(N)N1,i,i,i,nt,53,32
COc1cccc(C2N(c3ccccc3)CCN2c2ccccc2)c1OC,i,64,i,nt,i,i
CCCCCOc1ccc(Br)cc1/C(C)=N/NC1=NCCN1,nt,i,27,54,i,i
O=C(CCCN1C(=O)/C(=C/c2cccs2)SC1=S)NN1CCOCC1,i,i,nt,nt,nt,nt
CC1CCCN(C(=O)CSc2nc3ccc(C(C)C)cc3cc2C#N)C1 (centres undefined),i,i,nt,nt,nt,nt
N=c1c2c(-c3ccccc3)c(-c3ccccc3)oc2ncn1CCCN1CCOCC1,i,i,21,27,i,i
Cc1cc2ccc(OC(=O)c3ccc(N=C(N)N)cc3)cc2oc1=O,116,i,nt,nt,nt,nt
Cc1ccc(CN(CCCn2ccnc2)Cc2ccnc3ccc(Cl)cc23)o1,i,i,nt,nt,nt,nt
CC(=O)Nc1cccc(NC(=O)CSc2ncc(-c3ccc(Cl)cc3)n2Cc2ccco2)c1,41.4,i,i,i,i,i
CCN1C(=O)C2(C(C#N)=C(N)Oc3n[nH]c(C(C)C)c32)c2ccccc21 (centres undefined),i,i,i,i,i,i
Cc1ccc2nc(N3C(=O)C(O)=C(C(=O)c4ccc(C)o4)C3c3ccco3)sc2c1 (centres undefined),49,i,nt,nt,nt,nt
COC(=O)CSC1=NS(=O)(=O)c2ccccc21,114,i,i,i,i,i
CCCCN1C(=O)C(NC(C)=O)c2cc(Br)ccc21 (centres undefined),i,i,27,20,i,i
CCOc1nc(CC(C)C)c2c(c1C#N)CC(C)(C)OC2,i,61.9,nt,nt,i,i
